The values that follow come from ChEMBL document CHEMBL1156279, “2-Cyano-3,10-dioxooleana-1,9(11)-dien-28-oic acid anhydride. A novel and highly potent anti-inflammatory and cytoprotective agent” (Bioorg Med Chem Lett, 2010).

The source made the active and inactive calls. The rule behind the calls is not given here.

The subject of one data set is RAW264.7. The data set is described as follows: Antiinflammatory activity against IFN-gamma-stimulated mouse RAW264.7 cells assessed as nitrite accumulation after 24 hrs by Griess reagent method. Type of data set: functional, cell-based. To be noted: RAW264.7, 24 h. Put shortly:
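RAW 264.7 cells co-treated with graded compound concentrations and interferon-γ (10 ng/mL) for 24 hours; nitric oxide in supernatants measured by Griess reaction. IC50 averaged over three experiments.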
(In general: The Griess reaction detects nitrite, a stable product of nitric oxide.)

The target in data set [1] is T1, Heme oxygenase 1 (Mus musculus) (UniProt P14901).
T1 sequence (whole entry): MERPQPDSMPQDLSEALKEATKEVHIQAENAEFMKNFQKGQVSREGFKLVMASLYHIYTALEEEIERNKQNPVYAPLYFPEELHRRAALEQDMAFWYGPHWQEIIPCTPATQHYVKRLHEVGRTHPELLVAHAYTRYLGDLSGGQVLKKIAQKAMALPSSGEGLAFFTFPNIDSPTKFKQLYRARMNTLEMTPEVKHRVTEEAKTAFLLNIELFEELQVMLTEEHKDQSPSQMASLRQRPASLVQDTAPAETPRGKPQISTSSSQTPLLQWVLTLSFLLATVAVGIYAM
The data set is described as follows: Induction of HO1 in mouse RAW264.7 cells at 100 nM after 6 hrs by SDS-PAGE. Format: cell-based. Put shortly:
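RAW 264.7 cells exposed to compounds at 100 nM for 6 hours. Total cell lysates resolved by SDS-PAGE, immunoblotted with HO-1 antibody, ECL detection.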

In the next data set the test system is Liver. The experiment in a line: Drug level in CD1 mouse liver at 2 umol, ip after 6 hrs by HPLC/MS. Type of data set: ADME, organism-based. To be noted: in vivo. The method, boiled down: (§1)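 Female CD-1 mice dosed i.p. with 2 µmol compound in DMSO–cremophor–PBS (1:1:8). Sacrificed 6 hours later; liver, lung, whole blood and plasma collected for compound levels (tissue µmol/kg, blood/plasma µM).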

Another data set has as its system Lung. The data set is described as follows: Drug level in CD1 mouse lung at 2 umol, ip after 6 hrs by HPLC/MS. Format: ADME, organism-based. The settings on record: in vivo. Put shortly: as §1
The nature of data set [2]: Drug level in CD1 mouse whole blood at 2 umol, ip after 6 hrs by HPLC/MS. Format: ADME, organism-based. To be noted: read-out: Drug uptake. The method, boiled down:
as §1

A short description of data set [3]: Drug uptake in CD1 mouse plasma at 2 umol, ip after 6 hrs by HPLC/MS. The settings on record: read-out: Drug uptake. Type of data set: ADME, organism-based. Put shortly: as §1
Data set [4] is described as follows: Stability assessed as compound remaining after 24 hrs in presence of in 10% fetal bovine serum. Type of data set: ADME. The settings on record: cattle. The method, boiled down:
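Compound incubated in RAW 264.7 cell growth medium (RPMI with 10% fetal bovine serum) at 37 °C. Percentage of material remaining followed over time up to 24 h.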

In a further data set the test system is Mus musculus. The experiment in a line: Induction of HO1 in CD1 mouse liver at 2 umol, ip after 6 hrs by SDS-PAGE. Format: functional, organism-based. Put shortly: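 CD-1 mice, 4 per group, given a single 2 µmol i.p. injection. Livers harvested after 6 h and homogenized. Lysates separated by SDS-PAGE, probed with HO-1 antibodies and developed by ECL.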

Consider `CC1(C)CC[C@]2(C(=O)O)CC[C@]3(C)[C@H](C(=O)C=C4[C@@]5(C)C=C(C#N)C(=O)C(C)(C)[C@@H]5CC[C@]43C)[C@@H]2C1` [BARDOXOLONE], for which the IC50 in the data set on RAW264.7 is 28.3 nM. Moreover, in data set [1], the outcome was Active. Further, the Drug uptake in the data set on Liver came to 0.041 µmol/kg; with Lung, 0.018 µmol/kg. The concentration at 6 h in data set [2] is 19 µM; in data set [3] it was 2 µM.
Regarding `C=C(C)[C@@H]1CC[C@]2(C(=O)O)CC[C@]3(C)[C@H](CC[C@@H]4[C@@]5(C)C=C(C#N)C(=O)C(C)(C)[C@@H]5CC[C@]43C)[C@@H]12`, the result in data set [1] was Active.
Turning to `C=C(C)[C@@H]1CC[C@]2(C(=O)OC(=O)[C@]34CC[C@@H](C(=C)C)[C@@H]3[C@H]3CC[C@@H]5[C@@]6(C)C=C(C#N)C(=O)C(C)(C)[C@@H]6CC[C@@]5(C)[C@]3(C)CC4)CC[C@]3(C)[C@H](CC[C@@H]4[C@@]5(C)C=C(C#N)C(=O)C(C)(C)[C@@H]5CC[C@]43C)[C@@H]12` [LUPANE ANHYDRIDE], the IC50 in the data set on RAW264.7 is above 10000 nM. The result in data set [1] was inactive.
Take `CC1(C)CC[C@]2(C(=O)OC(=O)[C@]34CCC(C)(C)C[C@H]3[C@H]3C(=O)C=C5[C@@]6(C)C=C(C#N)C(=O)C(C)(C)[C@@H]6CC[C@@]5(C)[C@]3(C)CC4)CC[C@]3(C)[C@H](C(=O)C=C4[C@@]5(C)C=C(C#N)C(=O)C(C)(C)[C@@H]5CC[C@]43C)[C@@H]2C1`: the IC50 with RAW264.7 came to 14.7 nM. Besides, the result (in data set [1]; with Mus musculus) was Active. Besides, the outcome in data set [4] was Active. Further, the values for the Drug uptake in the data set with Liver and in the data set on Lung were 0.045 µmol/kg and 0.031 µmol/kg, respectively. The concentration at 6 h in data set [2] is 52 µM; in data set [3], 43 µM.

For orientation: IC50 means the concentration at which inhibition is half-maximal.
